Reference: ChEMBL document CHEMBL3397016, “SAR-studies of γ-secretase modulators with PPARγ-agonistic and 5-lipoxygenase-inhibitory activity for Alzheimer's disease” (Bioorg Med Chem Lett, 2015)
Activity calls are given as the source filed them. The rule behind the calls is not given here.

Columns and labels:
[1] = biological target: T1, Presenilin-1 (Homo sapiens, UniProt P49768); assay: Inhibition of wild-type human presenilin-1 stably overexpressed in CHO cells co-expressing wild-type human amyloid precursor protein assessed as inhibition of amyloid beta 42 formation after 24 hrs by ELISA; format: cell-based
[2] = biological target: T1, Presenilin-1; assay: Activation of wild-type human presenilin-1 stably overexpressed in CHO cells co-expressing wild-type human amyloid precursor protein assessed as amyloid beta 38 formation after 24 hrs by ELISA; format: cell-based
[3] = biological target: T2, Polyunsaturated fatty acid 5-lipoxygenase (Homo sapiens, UniProt P09917); assay: Inhibition of 5-LO in human PMNL assessed as reduction in 5-LO product formation pre-incubated for 15 mins before addition of arachidonic acid substrate by HPLC analysis
T2 sequence (P09917 whole entry): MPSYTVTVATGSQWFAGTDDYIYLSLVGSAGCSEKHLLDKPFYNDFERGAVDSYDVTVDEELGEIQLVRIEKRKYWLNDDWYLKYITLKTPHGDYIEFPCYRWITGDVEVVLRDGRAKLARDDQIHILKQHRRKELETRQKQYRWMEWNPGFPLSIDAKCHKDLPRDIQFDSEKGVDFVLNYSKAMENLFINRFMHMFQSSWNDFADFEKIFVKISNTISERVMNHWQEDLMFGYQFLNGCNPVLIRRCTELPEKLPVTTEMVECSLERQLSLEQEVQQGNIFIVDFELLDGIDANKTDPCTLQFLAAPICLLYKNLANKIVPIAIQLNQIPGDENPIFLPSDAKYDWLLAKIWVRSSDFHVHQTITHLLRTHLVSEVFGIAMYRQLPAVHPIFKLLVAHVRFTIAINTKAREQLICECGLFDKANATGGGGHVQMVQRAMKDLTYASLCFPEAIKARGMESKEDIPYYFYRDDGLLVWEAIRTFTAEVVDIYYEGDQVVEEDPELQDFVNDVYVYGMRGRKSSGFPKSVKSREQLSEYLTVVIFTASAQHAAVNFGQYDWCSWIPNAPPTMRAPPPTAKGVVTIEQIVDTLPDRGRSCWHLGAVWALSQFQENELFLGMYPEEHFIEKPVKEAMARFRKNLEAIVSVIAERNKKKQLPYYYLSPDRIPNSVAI

[4] = biological target: T3, Prostaglandin G/H synthase 1 (Ovis aries) (UniProt P05979); assay: Inhibition of ovine COX1-mediated 12-HHT formation assessed as remaining activity at 10 uM preincubated for 5 mins before arachidonic acid addition by HPLC analysis
T3 sequence (whole entry): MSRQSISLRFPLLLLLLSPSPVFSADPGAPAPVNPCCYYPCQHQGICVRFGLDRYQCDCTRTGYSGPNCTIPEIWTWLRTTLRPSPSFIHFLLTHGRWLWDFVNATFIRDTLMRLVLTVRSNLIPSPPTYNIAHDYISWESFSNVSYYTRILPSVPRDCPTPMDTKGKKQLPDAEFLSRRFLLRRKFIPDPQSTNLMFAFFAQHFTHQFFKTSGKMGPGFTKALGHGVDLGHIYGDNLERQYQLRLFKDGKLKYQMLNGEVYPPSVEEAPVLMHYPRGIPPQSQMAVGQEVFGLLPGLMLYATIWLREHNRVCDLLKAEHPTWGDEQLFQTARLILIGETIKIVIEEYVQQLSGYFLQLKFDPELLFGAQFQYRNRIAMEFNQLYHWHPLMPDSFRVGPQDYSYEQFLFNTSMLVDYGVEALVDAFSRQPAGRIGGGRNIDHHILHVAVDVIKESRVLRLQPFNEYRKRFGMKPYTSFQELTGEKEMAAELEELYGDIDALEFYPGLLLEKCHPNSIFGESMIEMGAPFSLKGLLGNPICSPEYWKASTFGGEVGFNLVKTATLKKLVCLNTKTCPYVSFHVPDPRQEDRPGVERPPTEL
How it was run: (§1)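 Cell-free enzyme assays. Data given either as IC50 or as remaining enzyme activity at 10 µM test concentration.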

[5] = biological target: T4, Prostaglandin G/H synthase 2 (Homo sapiens) (UniProt P35354); assay: Inhibition of human recombinant COX2-mediated 12-HHT formation assessed as remaining activity at 10 uM preincubated for 5 mins before arachidonic acid addition by HPLC analysis; how it was run: as §1
T4 sequence (whole entry): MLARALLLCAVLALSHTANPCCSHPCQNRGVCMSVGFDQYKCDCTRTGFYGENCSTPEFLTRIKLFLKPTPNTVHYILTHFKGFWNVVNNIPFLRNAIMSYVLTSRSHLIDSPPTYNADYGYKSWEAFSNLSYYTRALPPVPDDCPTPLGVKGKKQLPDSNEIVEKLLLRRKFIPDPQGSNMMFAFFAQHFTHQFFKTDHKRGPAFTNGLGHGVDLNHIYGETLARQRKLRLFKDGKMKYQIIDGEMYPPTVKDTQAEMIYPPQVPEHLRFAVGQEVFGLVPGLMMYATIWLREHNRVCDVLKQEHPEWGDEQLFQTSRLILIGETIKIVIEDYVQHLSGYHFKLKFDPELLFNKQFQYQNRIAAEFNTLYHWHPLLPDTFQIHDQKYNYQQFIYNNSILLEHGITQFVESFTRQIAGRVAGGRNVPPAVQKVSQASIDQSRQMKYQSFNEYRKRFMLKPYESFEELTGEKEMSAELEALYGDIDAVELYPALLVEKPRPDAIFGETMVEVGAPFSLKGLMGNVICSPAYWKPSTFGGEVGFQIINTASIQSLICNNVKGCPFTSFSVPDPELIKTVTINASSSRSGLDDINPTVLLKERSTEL

[6] = biological target: Neurogenic locus notch homolog protein 1 (Homo sapiens, UniProt P46531); assay: Inhibition of NOTCH-1 signaling (unknown origin) expressed in CHO cells at 5 to 50 uM after 24 hrs by dual luciferase reporter gene assay; format: cell-based
How it was run: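 Dual luciferase Notch reporter read-out in CHO cells. Test compounds were run at 5–50 µM. The γ-secretase inhibitor LY-411575 was run at 0.5 µM as the reference treatment.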

[7] = Cytotoxicity against CHO cells assessed as cell viability up to 30 uM after 24 hrs by alamar blue assay; format: cell-based, Cricetulus griseus; details: chinese hamster, read-out: Activity
[8] = biological target: T5, Prostaglandin E synthase (Homo sapiens, UniProt O14684); assay: Inhibition of mPGES-1-mediated PGE2 formation in interleukin-1beta-stimulated human A549 microsomal membranes preincubated for 15 mins before PGH2 addition by RP-HPLC analysis
T5 sequence (O14684 whole entry): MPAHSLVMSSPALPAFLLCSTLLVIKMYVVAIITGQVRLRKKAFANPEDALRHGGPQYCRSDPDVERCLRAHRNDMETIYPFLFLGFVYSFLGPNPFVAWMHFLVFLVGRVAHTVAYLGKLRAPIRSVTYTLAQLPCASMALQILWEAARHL

[9] = biological target: T6, Prostaglandin G/H synthase 1 (Ovis aries, UniProt P05979); assay: Inhibition of ovine COX1-mediated 12-HHT formation preincubated for 5 mins before arachidonic acid addition by HPLC analysis; how it was run: as §1
T6 sequence (P05979 whole entry): T3 sequence (whole entry)

[10] = biological target: T7, Prostaglandin G/H synthase 2 (Homo sapiens, UniProt P35354); assay: Inhibition of human recombinant COX2-mediated 12-HHT formation preincubated for 5 mins before arachidonic acid addition by HPLC analysis; how it was run: as §1
T7 sequence (P35354 whole entry): T4 sequence (whole entry)

[11] = biological target: T8, Peroxisome proliferator-activated receptor gamma (Homo sapiens) (UniProt P37231); assay: Activation of human PPARgamma ligand binding domain expressed in COS7 cells at 10 uM by dual luciferase reporter gene assay; format: cell-based; details: COS-7
T8 sequence (whole entry): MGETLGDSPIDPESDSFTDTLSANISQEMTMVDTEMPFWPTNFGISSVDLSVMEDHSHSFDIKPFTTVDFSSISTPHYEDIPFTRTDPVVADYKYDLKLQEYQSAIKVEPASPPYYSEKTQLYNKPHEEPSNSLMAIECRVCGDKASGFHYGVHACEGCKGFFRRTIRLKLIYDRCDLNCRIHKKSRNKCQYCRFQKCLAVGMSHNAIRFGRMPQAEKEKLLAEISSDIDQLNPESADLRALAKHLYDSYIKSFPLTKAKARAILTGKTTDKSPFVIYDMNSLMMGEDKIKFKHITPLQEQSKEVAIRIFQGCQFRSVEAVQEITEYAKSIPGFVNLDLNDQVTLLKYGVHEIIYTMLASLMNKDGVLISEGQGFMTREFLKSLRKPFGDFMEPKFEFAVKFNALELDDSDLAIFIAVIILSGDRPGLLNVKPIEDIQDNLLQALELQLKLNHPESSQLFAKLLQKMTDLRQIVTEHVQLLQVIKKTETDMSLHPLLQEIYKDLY

[12] = biological target: T9, Peroxisome proliferator-activated receptor gamma (Homo sapiens, UniProt P37231); assay: Activation of human PPARgamma ligand binding domain expressed in COS7 cells by dual luciferase reporter gene assay; format: cell-based, COS-7
T9 sequence (P37231 whole entry): T8 sequence (whole entry)

[13] = biological target: T8, Peroxisome proliferator-activated receptor gamma (Homo sapiens); assay: Activation of human PPARgamma ligand binding domain expressed in COS7 cells by dual luciferase reporter gene assay relative to 1 uM pioglitazone; format: cell-based; details: COS-7
[14] = Cytotoxicity against human Jurkat cells assessed as reduction in cell viability up to 30 uM after 24 to 48 hrs by MTT assay; format: cell-based; details: read-out: INH

Chain of Neurogenic locus notch homolog protein 1 (P46531 whole entry): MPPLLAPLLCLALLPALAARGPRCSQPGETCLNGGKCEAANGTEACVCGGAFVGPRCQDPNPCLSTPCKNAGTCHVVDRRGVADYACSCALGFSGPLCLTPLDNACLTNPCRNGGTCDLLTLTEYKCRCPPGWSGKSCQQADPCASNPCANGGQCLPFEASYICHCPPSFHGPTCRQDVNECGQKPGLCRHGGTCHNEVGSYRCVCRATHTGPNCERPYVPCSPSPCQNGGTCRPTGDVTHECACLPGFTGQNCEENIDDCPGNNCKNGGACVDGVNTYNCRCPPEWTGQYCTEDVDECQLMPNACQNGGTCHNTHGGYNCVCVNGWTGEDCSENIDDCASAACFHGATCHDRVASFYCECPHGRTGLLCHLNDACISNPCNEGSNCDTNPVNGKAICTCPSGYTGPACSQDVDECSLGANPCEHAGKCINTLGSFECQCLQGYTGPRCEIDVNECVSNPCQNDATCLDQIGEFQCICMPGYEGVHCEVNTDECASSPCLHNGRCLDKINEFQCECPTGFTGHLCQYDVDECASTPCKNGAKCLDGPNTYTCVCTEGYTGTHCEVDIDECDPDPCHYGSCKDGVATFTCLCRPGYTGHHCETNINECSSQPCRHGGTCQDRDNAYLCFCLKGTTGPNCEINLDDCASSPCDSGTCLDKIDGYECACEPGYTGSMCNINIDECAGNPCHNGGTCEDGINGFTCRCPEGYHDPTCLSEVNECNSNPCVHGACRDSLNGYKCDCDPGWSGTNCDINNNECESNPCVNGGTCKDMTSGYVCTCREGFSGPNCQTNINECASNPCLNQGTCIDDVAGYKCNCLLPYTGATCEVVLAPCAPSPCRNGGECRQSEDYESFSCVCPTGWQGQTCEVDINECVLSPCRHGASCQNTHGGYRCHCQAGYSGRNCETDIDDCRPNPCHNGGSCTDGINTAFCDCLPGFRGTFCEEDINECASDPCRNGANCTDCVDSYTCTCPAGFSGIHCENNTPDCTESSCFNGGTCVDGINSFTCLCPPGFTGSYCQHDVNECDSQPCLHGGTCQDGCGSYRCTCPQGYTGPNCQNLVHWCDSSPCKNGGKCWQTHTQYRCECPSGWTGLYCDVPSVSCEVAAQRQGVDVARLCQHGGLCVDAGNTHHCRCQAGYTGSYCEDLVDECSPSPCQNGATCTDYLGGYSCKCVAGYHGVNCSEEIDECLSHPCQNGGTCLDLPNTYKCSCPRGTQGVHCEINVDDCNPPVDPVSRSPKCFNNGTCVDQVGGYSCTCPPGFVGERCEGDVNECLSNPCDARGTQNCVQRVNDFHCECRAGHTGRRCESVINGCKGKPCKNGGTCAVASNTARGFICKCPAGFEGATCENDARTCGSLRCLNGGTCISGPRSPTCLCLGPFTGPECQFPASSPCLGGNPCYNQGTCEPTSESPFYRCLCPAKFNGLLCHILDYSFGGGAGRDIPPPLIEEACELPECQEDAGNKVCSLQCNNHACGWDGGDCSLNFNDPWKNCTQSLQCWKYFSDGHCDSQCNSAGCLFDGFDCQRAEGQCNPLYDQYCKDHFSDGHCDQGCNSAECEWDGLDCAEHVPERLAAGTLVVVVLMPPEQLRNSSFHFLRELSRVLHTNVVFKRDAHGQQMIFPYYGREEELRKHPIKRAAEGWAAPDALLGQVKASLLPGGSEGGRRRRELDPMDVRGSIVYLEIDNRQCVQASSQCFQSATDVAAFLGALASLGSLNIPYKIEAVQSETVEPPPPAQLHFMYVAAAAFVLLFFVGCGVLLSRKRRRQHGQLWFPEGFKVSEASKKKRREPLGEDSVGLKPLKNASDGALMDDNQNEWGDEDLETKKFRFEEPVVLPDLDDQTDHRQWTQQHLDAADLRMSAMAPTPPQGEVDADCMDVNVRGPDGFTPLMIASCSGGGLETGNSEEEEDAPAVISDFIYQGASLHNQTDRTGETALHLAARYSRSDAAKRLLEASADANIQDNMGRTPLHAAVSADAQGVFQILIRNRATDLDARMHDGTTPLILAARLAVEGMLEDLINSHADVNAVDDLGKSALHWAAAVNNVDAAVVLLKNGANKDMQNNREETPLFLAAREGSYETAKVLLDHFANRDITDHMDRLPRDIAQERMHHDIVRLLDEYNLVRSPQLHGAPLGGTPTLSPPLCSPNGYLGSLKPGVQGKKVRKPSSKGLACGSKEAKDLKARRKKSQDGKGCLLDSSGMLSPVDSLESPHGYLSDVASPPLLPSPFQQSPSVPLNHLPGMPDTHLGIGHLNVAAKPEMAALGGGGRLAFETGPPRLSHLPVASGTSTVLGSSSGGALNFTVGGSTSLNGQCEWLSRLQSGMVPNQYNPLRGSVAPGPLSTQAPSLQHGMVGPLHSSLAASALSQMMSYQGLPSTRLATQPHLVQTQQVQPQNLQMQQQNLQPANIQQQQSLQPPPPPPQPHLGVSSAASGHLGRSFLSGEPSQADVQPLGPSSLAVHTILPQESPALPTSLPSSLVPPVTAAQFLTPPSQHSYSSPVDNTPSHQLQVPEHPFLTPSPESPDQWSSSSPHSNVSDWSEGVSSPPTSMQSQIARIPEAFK

SMILES	IC50 [1] [µM]	EC50 [2] [µM]	IC50 ([3]; read-out: IC50) [µM]	Activity [4] [%]	Activity [5] [%]	inhibition (INH) [6]	viability at 24 h [7] [%]	IC50 [8] [µM]	IC50 [9] [µM]	IC50 [10] [µM]	Activity [11] [%]	EC50 ([12]; cos-7)	max activation [13]	cytotoxicity [14] [%]	IC50 [3]	EC50 ([12]; read-out: EC50) [µM]
CCCC/C(=C\c1cc(OCc2ccc3nc(C(F)(F)F)cc(OC)c3c2)ccc1OCc1ccc(C(F)(F)F)cc1)C(=O)O	0.63	1.17	0.2	69	84.2	Not Active	> 50	3	> 10	> 10	17	–	–	–	–	–
CCCC/C(=C\c1cc(OCc2cc3ccccc3s2)ccc1OCc1ccc(C(F)(F)F)cc1)C(=O)O	4.6	2.1	0.7	67.4	91.7	–	–	9.2	> 10	> 10	–	Not Active	inactive	> 50	–	–
CCCC/C(=C\c1cc(O)ccc1OCc1ccc(C(F)(F)F)cc1)C(=O)O	> 40	> 40	–	–	–	–	–	–	–	–	48	–	–	–	Not Active	–
CCCC/C(=C\c1cc(-c2ccccc2)ccc1OCc1ccc(C(F)(F)F)cc1)C(=O)O	11.9	12	5.7	–	–	–	–	–	–	–	26	–	–	–	–	–
CCCC/C(=C\c1cc(OCC(c2ccccc2)c2ccccc2)ccc1OCc1ccc(C(F)(F)F)cc1)C(=O)O	11.4	11.2	0.25	61.1	79.5	–	–	> 10	> 10	> 10	–	–	97%	–	–	1.26
CCCC/C(=C\c1cc(OCc2ccc(F)cc2)ccc1OCc1ccc(C(F)(F)F)cc1)C(=O)O	7	13.8	0.5	78.4	84.2	–	–	4.9	> 10	> 10	–	–	76%	–	–	5.17
CCCC/C(=C\c1cc(OCC2CCC(C(F)(F)F)CC2)ccc1OCc1ccc(C(F)(F)F)cc1)C(=O)O (stereo not drawn)	1	1.1	1.7	58	75.3	Not Active	> 50	2.5	> 10	> 10	–	–	158%	–	–	2.16
CCCC/C(=C\c1cc(OCc2cc(C(F)(F)F)cc(C(F)(F)F)c2)ccc1OCc1ccc(C(F)(F)F)cc1)C(=O)O	0.79	1	0.3	62.4	77.3	–	> 50	> 10	> 10	> 10	–	–	103%	–	–	4.64
CCCC/C(=C\c1cc(OCc2ccc(OCCN3CCOCC3)cc2)ccc1OCc1ccc(C(F)(F)F)cc1)C(=O)O	2.2	0.97	0.9	91.3	95	–	–	8.7	> 10	> 10	–	–	66%	–	–	3.77
